# Laboratory results taken from ChEMBL document CHEMBL4371029, “Design, synthesis and evaluation of N2,N4-diaminoquinazoline based inhibitors of phosphodiesterase type 5” (Bioorg Med Chem Lett, 2019).
# How the values were obtained:
# [1] = Selectivity index, ratio of IC50 for human A549 cells to IC50 for rat lung PDE5
# [2] = molecular target: cGMP-specific 3',5'-cyclic phosphodiesterase (Rattus norvegicus, UniProt O54735); assay: Inhibition of rat lung PDE5 using [3H]cGMP as substrate measured after 10 mins by scintillation counting method
# [3] = Inhibition of histone activated chicken PDE6 using [3H]cGMP as substrate measured after 10 mins by scintillation counting method; set-up: species or system Gallus gallus
# Method in brief: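 Radioactive enzyme assay adapted from Sonnenburg et al. IC50 is the concentration giving 50% enzyme inhibition. Percent inhibition at the highest concentration tested is also recorded.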
# [4] = Selectivity index, ratio of IC50 for histone activated chicken PDE6 to IC50 for rat lung PDE5
# [5] = tested on: A549; assay: Cytotoxicity against human A549 cells after 72 hrs by MTT assay; format: cell-based; details: A549, 72 h
# Method in brief: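 A549 adenocarcinomic human alveolar basal epithelial cells (ATCC CCL-185). Viability read by MTT; result expressed as IC50.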
# [6] = tested on: Artery; assay: Vasorelaxant activity in Wistar rat endothelium intact pulmonary artery rings assessed as inhibition of phenylephrine-induced contraction; format: functional, tissue-based
# [7] = Equilibrium solubility of the compound in pH 7.4 phosphate buffer saline at 1 mg sonicated for 1 hr followed by 6 hrs incubation by shake flask method; format: physicochemical; details: phosphate buffered saline
Compound,Ratio IC50 [1],IC50 [2] [nM],IC50 [3] [nM],Ratio IC50 [4],IC50 [5] [nM],EC50 [6] [nM],solubility thermodynamic at 6 h [7] [µM]
NS(=O)(=O)c1cccc(Nc2nc(NCc3ccccc3)c3ccccc3n2)c1,155,72,332,4.61,11200,1630,1370
c1ccc(CNc2nc(Nc3ccccc3)nc3ccccc23)cc1,9,1380,890,0.65,12300,–,410
COc1cc2nc(Nc3cccc(S(N)(=O)=O)c3)nc(NCc3cccs3)c2cc1OC,–,555,–,–,–,–,–
NS(=O)(=O)c1ccc(Nc2nc(NCc3cccs3)c3ccccc3n2)cc1,–,224,–,–,–,–,–
NS(=O)(=O)c1ccc(Nc2nc(NCc3ccccc3)c3ccccc3n2)cc1,–,946,–,–,–,–,–
COc1cccc(CNc2nc(Nc3cccc(S(N)(=O)=O)c3)nc3ccccc23)c1,–,350,–,–,–,–,–
NS(=O)(=O)c1cccc(Nc2nc(NCc3cccs3)c3ccccc3n2)c1,169,89,360,4.04,15000,2280,340
O=C(Nc1ccccc1)Nc1ccc(Nc2nc(NCc3cccs3)c3ccccc3n2)cc1,–,775,–,–,–,–,–
COc1cc2nc(Nc3cccc(S(N)(=O)=O)c3)nc(NCc3ccccc3)c2cc1OC,–,218,–,–,–,–,–
Cc1cc(Nc2nc(Nc3cccc(S(N)(=O)=O)c3)nc3ccccc23)n[nH]1,–,3710,–,–,–,–,–
c1ccc(CNc2nc(Nc3ccc(N4CCOCC4)cc3)nc3ccccc23)cc1,23,525,450,0.86,12100,–,600
NS(=O)(=O)c1cccc(Nc2nc(NCc3ccco3)c3ccccc3n2)c1,232,116,190,1.64,26900,–,380
c1ccc(Nc2nc(NCc3cccs3)c3ccccc3n2)cc1,–,1440,–,–,–,–,–
NC(=O)c1ccc(Nc2nc(NCc3cccs3)c3ccccc3n2)cc1,–,177,–,–,–,–,–
COc1cccc(CNc2nc(Nc3cccc(S(N)(=O)=O)c3)nc3cc(OC)c(OC)cc23)c1,–,443,–,–,–,–,–
COc1cc2nc(Nc3cccc(S(N)(=O)=O)c3)nc(NCc3ccco3)c2cc1OC,–,284,–,–,–,–,–
c1csc(CNc2nc(Nc3ccc(N4CCOCC4)cc3)nc3ccccc23)c1,22,514,610,1.19,11400,–,480
Clc1cnc(Nc2ccccc2)nc1NCc1ccccc1,–,> 10000,33500,–,–,–,–
CCCc1nn(C)c2c(=O)[nH]c(-c3cc(S(=O)(=O)N4CCN(C)CC4)ccc3OCC)nc12,–,–,13,–,–,140,–
CN(C)S(=O)(=O)c1ccc(Nc2nc(NCc3ccccc3)c3ccccc3n2)cc1,–,1260,–,–,–,–,–
NC(=O)c1cccc(Nc2nc(NCc3cccs3)c3ccccc3n2)c1,–,290,–,–,–,–,–
